Results from ChEMBL document CHEMBL5038602, “Potent Lys Patch-Containing Stapled Peptides Targeting PCSK9” (J Med Chem, 2021).
The source made the active and inactive calls. No cut-off for these calls is given here. Positions of bridges follow the written chain, without caps; N, C: chain ends. Non-standard residues stand in square brackets, D forms with d. Residues, ends and D or L forms follow the SMILES beside them. ξ: configuration not given here. S5 = C=CCCC[C@](C)(N)C(=O)O; Orn = NCCC[C@H](N)C(=O)O; ξK = NCCCCC(N)C(=O)O; ξA = CC(N)C(=O)O

Experiments:
[1] = Reversal of LDL uptake in human HepG2 cells at 10 uM for 2 hrs preincubation with PCSK9 followed by LDL addition and measured after 4 hrs by fluorimetry method relative to control; format: functional; conditions: time 6 hrs
Procedure, shortened: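 HepG2 cells seeded 40000/well, serum-starved 24 h in DMEM with 5% LPDS. Human His-PCSK9 (20–50 nM) preincubated 30–60 min at room temperature ± compounds (10 µM to 0.0001 µM, 0.1% DMSO). Cells then exposed 2 h at 37°C. LDL-BODIPY added to 10 µg/mL final for 4 h. Fluorescence read at ex 480/em 520 nm. Expressed as % maximal LDL-BODIPY incorporation; EC50 by non-linear fit.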

[2] = biological target: Proprotein convertase subtilisin/kexin type 9 (Homo sapiens, UniProt Q8NBP7); assay: Binding affinity to human PCSK9 by surface plasmon resonance
Procedure, shortened: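 Recombinant human His-tagged PCSK9 (Gln31–Gln692, HEK293-expressed) at 14 µg/mL amine-coupled onto Ni-NTA chip, ~1000–4000 RU. Buffer 25 mM Tris-HCl, 5 mM CaCl2, 100 mM NaCl, 0.01% P20, pH 7.5, 5% DMSO in running buffer. 25°C. Double-referenced sensorgrams; KD from steady-state equilibrium responses fit to a 4-parameter model, or kinetics fit 1:1.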

HepG2 = assay: Cytotoxicity against human HepG2 cells assessed as reduction in cell viability at 0.4 to 10 uM for 48 hrs by SRB assay; format: toxicity, cell-based; conditions: hepg2, 48 h, dose 0.4-10 µM
Procedure, shortened: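 HepG2 cells seeded 2000/well 24 h before treatment. Compounds at 0.4, 1.1, 3.3 and 10 µM in DMEM, 48 h at 37°C. SRB staining 30 min at 37°C, dye dissolved in 10 mM Tris base, absorbance at 560 nm. Triplicate wells averaged and normalized to untreated cells.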

[3] = Effect on mast cell degranulation in human LAD2 cells assessed as CCL3 release measured after 2 hrs by Luminex bead based assay; format: functional
Procedure, shortened: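 LAD2 human mast cells in StemPro 34 medium, 0.2×10^6 cells/well. Supernatant CCL3 quantified by Luminex magnetic bead kit.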

Sequence of Proprotein convertase subtilisin/kexin type 9 (Q8NBP7 31-152 limits assumed): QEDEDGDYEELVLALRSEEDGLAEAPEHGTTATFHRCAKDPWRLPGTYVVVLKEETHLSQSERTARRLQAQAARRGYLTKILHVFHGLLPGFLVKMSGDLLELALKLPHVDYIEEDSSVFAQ
Sequence of Proprotein convertase subtilisin/kexin type 9 (Q8NBP7 153-692 limits assumed): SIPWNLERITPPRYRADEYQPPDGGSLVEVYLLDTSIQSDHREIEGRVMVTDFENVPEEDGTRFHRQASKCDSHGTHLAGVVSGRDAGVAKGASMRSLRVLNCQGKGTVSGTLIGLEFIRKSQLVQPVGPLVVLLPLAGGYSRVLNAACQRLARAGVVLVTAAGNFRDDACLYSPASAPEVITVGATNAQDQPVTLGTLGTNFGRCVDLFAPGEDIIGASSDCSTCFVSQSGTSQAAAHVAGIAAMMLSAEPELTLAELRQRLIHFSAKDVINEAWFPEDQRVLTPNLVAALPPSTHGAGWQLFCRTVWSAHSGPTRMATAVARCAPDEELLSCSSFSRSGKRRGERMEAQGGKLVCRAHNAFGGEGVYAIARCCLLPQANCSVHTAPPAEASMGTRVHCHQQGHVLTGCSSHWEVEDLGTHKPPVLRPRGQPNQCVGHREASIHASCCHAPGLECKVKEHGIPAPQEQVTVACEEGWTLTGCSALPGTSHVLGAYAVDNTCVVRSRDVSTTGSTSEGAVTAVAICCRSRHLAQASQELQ

| Compound | Kd [2] [µM] | Activity (HepG2) | also measured |
| --- | --- | --- | --- |
| CC(=O)N[C@H](C(=O)N[C@H](C(=O)N[C@@H](Cc1ccccc1)C(=O)N[C@H](C(=O)N[C@@H](CO)C(=O)N[C@@H](Cc1c[nH]c2ccccc12)C(=O)N[C@H]1CCCCNC(=O)C[C@@H](C(=O)N[C@@H](Cc2c[nH]c3ccccc23)C(=O)N[C@H](C(N)=O)C(C)C)NC(=O)[C@H](CC(C)C)NC(=O)[C@H](Cc2ccc(O)cc2)NC(=O)[C@H](CCC(=O)O)NC1=O)[C@@H](C)O)C(C)C)[C@@H](C)O (Ac-TVFTSWKEYLDWV-NH2; lactam 7-11) | 3.9 | Non-Toxic | Activity [1]: 52%; EC50 ([3]; Homo sapiens, LAD2, 2 h): > 5 µM; Emax ([3]; time 2 hrs): 716.6 pg/mL |
| CC(=O)N[C@@H](Cc1cnc[nH]1)C(=O)N[C@H](C(=O)N[C@@H](Cc1ccccc1)C(=O)N[C@@H](CC(N)=O)C(=O)N[C@@H](CO)C(=O)N[C@@H](Cc1c[nH]c2ccccc12)C(=O)N[C@@H](CCC(=O)O)C(=O)N[C@@H](CCC(=O)O)C(=O)N[C@@H](Cc1ccc(O)cc1)C(=O)N[C@@H](CC(C)C)C(=O)N[C@@H](CC(=O)O)C(=O)N[C@@H](Cc1c[nH]c2ccccc12)C(=O)N[C@H](C(=O)NC(CCCCN)C(=O)NC(CCCCN)C(=O)NC(CCCCN)C(N)=O)C(C)C)C(C)C (stereo not given in full) (Ac-HVFNSWEEYLDWV[ξK][ξK][ξK]-NH2) | 1.1 | Non-Toxic |  |
| CC(=O)N[C@@H](Cc1cnc[nH]1)C(=O)N[C@H](C(=O)N[C@@H](Cc1ccccc1)C(=O)N[C@@H](CCCNC(=N)N)C(=O)N[C@@H](CO)C(=O)N[C@@H](Cc1c[nH]c2ccccc12)C(=O)N[C@@]1(C)CCC/C=C\CCC[C@@](C)(C(=O)N[C@@H](Cc2c[nH]c3ccccc23)C(=O)N[C@H](C(=O)N[C@@H](CCCCN)C(=O)N[C@@H](CCCCN)C(=O)N[C@@H](CCCCN)C(=O)N[C@@H](CCCCN)C(=O)N[C@@H](CCCCN)C(=O)N[C@@H](CCCCN)C(N)=O)C(C)C)NC(=O)[C@H](CC(C)C)NC(=O)[C@H](Cc2ccc(O)cc2)NC(=O)[C@H](CCC(=O)O)NC1=O)C(C)C (Ac-HVFRSW[S5]EYL[S5]WVKKKKKK-NH2; staple (Z) 7-11) | 0.007 | Non-Toxic |  |
| CC(=O)N[C@H](C(=O)N[C@H](C(=O)N[C@@H](Cc1ccccc1)C(=O)N[C@H](C(=O)N[C@@H](CO)C(=O)N[C@@H](Cc1c[nH]c2ccccc12)C(=O)N[C@@H](CCC(=O)O)C(=O)N[C@@H](CCC(=O)O)C(=O)N[C@@H](Cc1ccc(O)cc1)C(=O)N[C@@H](CC(C)C)C(=O)NC(C)C(=O)N[C@@H](Cc1c[nH]c2ccccc12)C(=O)N[C@H](C(=O)N[C@@H](CCCCN)C(=O)N[C@@H](CCCCN)C(=O)N[C@@H](CCCCN)C(=O)N[C@@H](CCCCN)C(=O)N[C@@H](CCCCN)C(=O)N[C@@H](CCCCN)C(N)=O)C(C)C)[C@@H](C)O)C(C)C)[C@@H](C)O (stereo not given in full) (Ac-TVFTSWEEYL[ξA]WVKKKKKK-NH2) | 0.0725 |  |  |
| CC(=O)N[C@H](C(=O)N[C@H](C(=O)N[C@@H](Cc1ccccc1)C(=O)N[C@H](C(=O)N[C@@H](CO)C(=O)N[C@@H](Cc1c[nH]c2ccccc12)C(=O)N[C@@]1(C)CCC/C=C\CCC[C@@](C)(C(=O)N[C@@H](Cc2c[nH]c3ccccc23)C(=O)N[C@H](C(N)=O)C(C)C)NC(=O)[C@H](CC(C)C)NC(=O)[C@H](Cc2ccc(O)cc2)NC(=O)[C@H](CCC(=O)O)NC1=O)[C@@H](C)O)C(C)C)[C@@H](C)O (Ac-TVFTSW[S5]EYL[S5]WV-NH2; staple (Z) 7-11) | 6.5 | Non-Toxic | Activity [1]: 42.7% |
| CC(=O)N[C@@H](Cc1cnc[nH]1)C(=O)N[C@H](C(=O)N[C@@H](Cc1ccccc1)C(=O)N[C@@H](CCCN)C(=O)N[C@@H](CO)C(=O)N[C@@H](Cc1c[nH]c2ccccc12)C(=O)N[C@@H](CCC(=O)O)C(=O)N[C@@H](CCC(=O)O)C(=O)N[C@@H](Cc1ccc(O)cc1)C(=O)N[C@@H](CC(C)C)C(=O)N[C@@H](CC(=O)O)C(=O)N[C@@H](Cc1c[nH]c2ccccc12)C(=O)N[C@H](C(N)=O)C(C)C)C(C)C (Ac-HVF[Orn]SWEEYLDWV-NH2) | 1.1 | Non-Toxic |  |
| Ac-HVCNSWEEYLDWV-NH2 |  | Non-Toxic | Activity [2]: inactive |
| Ac-HVFNSWEEYLDWV-NH2 | 3.9 | Non-Toxic | Activity [1]: 62.4% |
| CC(=O)N[C@H](C(=O)N[C@H](C(=O)N[C@@H](Cc1ccccc1)C(=O)N[C@H](C(=O)N[C@@H](CO)C(=O)N[C@@H](Cc1c[nH]c2ccccc12)C(=O)N[C@H]1CCCCNC(=O)C[C@@H](C(=O)N[C@@H](Cc2c[nH]c3ccccc23)C(=O)N[C@H](C(=O)N[C@@H](CCCCN)C(=O)N[C@@H](CCCCN)C(=O)N[C@@H](C)C(=O)N[C@@H](CCCCN)C(=O)N[C@@H](CCCCN)C(=O)N[C@H](CCCCN)C(N)=O)C(C)C)NC(=O)[C@H](CC(C)C)NC(=O)[C@H](Cc2ccc(O)cc2)NC(=O)[C@H](CCC(=O)O)NC1=O)[C@@H](C)O)C(C)C)[C@@H](C)O | 0.133 |  |  |
| CC(=O)N[C@@H](Cc1cnc[nH]1)C(=O)N[C@H](C(=O)N[C@@H](Cc1ccccc1)C(=O)N[C@@H](CC(N)=O)C(=O)N[C@@H](CO)C(=O)N[C@@H](Cc1c[nH]c2ccccc12)C(=O)N[C@H]1CCCCNC(=O)C[C@@H](C(=O)N[C@@H](Cc2c[nH]c3ccccc23)C(=O)N[C@H](C(=O)N[C@@H](CCCCN)C(=O)N[C@@H](CCCCN)C(=O)N[C@@H](CCCCN)C(=O)N[C@@H](CCCCN)C(=O)N[C@@H](CCCCN)C(=O)N[C@@H](CCCCN)C(N)=O)C(C)C)NC(=O)[C@H](CC(C)C)NC(=O)[C@H](Cc2ccc(O)cc2)NC(=O)[C@H](CCC(=O)O)NC1=O)C(C)C (Ac-HVFNSWKEYLDWVKKKKKK-NH2; lactam 7-11) | 0.019 | Non-Toxic |  |
| CC(=O)N[C@@H](Cc1cnc[nH]1)C(=O)N[C@H](C(=O)N[C@@H](Cc1ccccc1)C(=O)N[C@@H](CC(N)=O)C(=O)N[C@@H](CO)C(=O)N[C@@H](Cc1c[nH]c2ccccc12)C(=O)N[C@H]1CCCCNC(=O)C[C@@H](C(=O)N[C@@H](Cc2c[nH]c3ccccc23)C(=O)N[C@H](C(=O)NC(CCCCN)C(=O)NC(CCCCN)C(=O)NC(CCCCN)C(N)=O)C(C)C)NC(=O)[C@H](CC(C)C)NC(=O)[C@H](Cc2ccc(O)cc2)NC(=O)[C@H](CCC(=O)O)NC1=O)C(C)C (stereo not given in full) (Ac-HVFNSWKEYLDWV[ξK][ξK][ξK]-NH2; lactam 7-11) | 0.757 | Non-Toxic |  |
| Ac-HVFRSWEEYLDWV-NH2 | 0.865 | Non-Toxic |  |
| Ac-TVFTSWEEALDWV-NH2 |  | Non-Toxic |  |
| CC(=O)N[C@H](C(=O)N[C@H](C(=O)N[C@@H](Cc1ccccc1)C(=O)N[C@H](C(=O)N[C@@H](CO)C(=O)N[C@@H](Cc1c[nH]c2ccccc12)C(=O)N[C@H]1CCCCNC(=O)C[C@@H](C(=O)N[C@@H](Cc2c[nH]c3ccccc23)C(=O)N[C@H](C(=O)N[C@@H](CCCCN)C(=O)N[C@@H](CCCCN)C(=O)N[C@@H](CCCCN)C(=O)N[C@@H](CCCCN)C(=O)N[C@@H](CCCCN)C(=O)N[C@@H](CCCCN)C(N)=O)C(C)C)NC(=O)[C@H](CC(C)C)NC(=O)[C@H](Cc2ccc(O)cc2)NC(=O)[C@H](CCC(=O)O)NC1=O)[C@@H](C)O)C(C)C)[C@@H](C)O (Ac-TVFTSWKEYLDWVKKKKKK-NH2; lactam 7-11) | 0.025 | Non-Toxic |  |
| Ac-TVFTSWEEYLAWV-NH2 | 8.6 |  |  |
| Ac-TVATSWEEYLDWV-NH2 |  |  | Activity [2]: inactive |
| CC(=O)N[C@@H](Cc1cnc[nH]1)C(=O)N[C@H](C(=O)N[C@@H](Cc1ccccc1)C(=O)N[C@@H](CC(N)=O)C(=O)N[C@@H](CO)C(=O)N[C@@H](Cc1c[nH]c2ccccc12)C(=O)N[C@H]1CCCCNC(=O)C[C@@H](C(=O)N[C@@H](Cc2c[nH]c3ccccc23)C(=O)N[C@H](C(N)=O)C(C)C)NC(=O)[C@H](CC(C)C)NC(=O)[C@H](Cc2ccc(O)cc2)NC(=O)[C@H](CCC(=O)O)NC1=O)C(C)C (Ac-HVFNSWKEYLDWV-NH2; lactam 7-11) | 5.3 | Non-Toxic |  |
| Ac-HVFKSWEEYLDWV-NH2 | 1.2 | Non-Toxic |  |
| Ac-TVFTSWAEYLDWV-NH2 | 7 | Non-Toxic |  |
| CC(=O)N[C@H](C(=O)N[C@H](C(=O)N[C@@H](Cc1ccccc1)C(=O)N[C@H](C(=O)N[C@@H](CO)C(=O)N[C@@H](Cc1c[nH]c2ccccc12)C(=O)N[C@H]1CCCCNC(=O)C[C@@H](C(=O)N[C@@H](Cc2c[nH]c3ccccc23)C(=O)N[C@H](C(=O)N[C@@H](CCCCN)C(=O)N[C@@H](CCCCN)C(=O)N[C@@H](CCCCN)C(N)=O)C(C)C)NC(=O)[C@H](CC(C)C)NC(=O)[C@H](Cc2ccc(O)cc2)NC(=O)[C@H](CCC(=O)O)NC1=O)[C@@H](C)O)C(C)C)[C@@H](C)O (Ac-TVFTSWKEYLDWVKKK-NH2; lactam 7-11) | 1 | Non-Toxic |  |
